# Source: ChEMBL document CHEMBL1136836, “Aryloxy cyclohexyl imidazoles: a novel class of antileishmanial agents” (Bioorg Med Chem Lett, 2009)
# What was measured:
# Leishmania donovani [1] = assay: Antileishmanial activity against Leishmania donovani extracellular promastigotes at 10 ug/ml after 72 hrs by luciferase activity-based drug susceptibility assay; assay type: functional
# In short: (§1)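 Transgenic L. donovani promastigotes tested at various concentrations up to a maximum of 10 µg/ml, with sodium stibogluconate and pentamidine as reference drugs. IC50 derived by Probit analysis.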
# [2] = (§2) Selectivity index, ratio of CC50 for mouse J774A1 cells to IC50 for Leishmania donovani intracellular amastigotes infected in mouse J774A1 cells; assay type: functional, J774.A1
# In short: (§3)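 SI is based on CC50 in J-774-A-1 macrophages and IC50 in the antileishmanial assay.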
# Leishmania donovani [3] = assay: Antileishmanial activity against Leishmania donovani infected in hamster assessed as inhibition of parasite growth at 50 mg/kg, ip for 10 days; assay type: functional; details: 240 h, route intraperitoneal
# In short: (§4)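 L. donovani-infected hamster model. Dosing was intraperitoneal, 10 doses: test compounds at 50 mg/kg, sodium stibogluconate at 20 mg/kg, pentamidine at 40 mg/kg. Read-out is percent inhibition of parasites.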
# Leishmania donovani [4] = assay: Antileishmanial activity against Leishmania donovani intracellular amastigotes infected in mouse J774A1 cells after 48 hrs by luciferase activity-based drug susceptibility assay; assay type: functional, organism-based; details: for Activity: J774.A1; for IC50: J774.A1, 48 h
# In short: (§5)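 Intracellular amastigotes of transgenic L. donovani in mouse J-774-A-1 macrophages, exposed to a range of concentrations up to a maximum of 10 µg/ml. Sodium stibogluconate and pentamidine served as reference drugs. IC50 calculated by Probit analysis.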
# Leishmania donovani [5] = assay: Antileishmanial activity against Leishmania donovani extracellular promastigotes after 72 hrs by luciferase activity-based drug susceptibility assay; assay type: functional, organism-based; in short: as §1
# Leishmania donovani [6] = assay: Antileishmanial activity against Leishmania donovani intracellular amastigotes infected in mouse J774A1 cells at 10 ug/ml after 48 hrs by luciferase activity-based drug susceptibility assay; assay type: functional; details: for inhibition at 10 µg/mL: J774.A1, 48 h; in short: as §5
# [7] = Cytotoxicity against mouse J774A1 cells after 48 hrs by Geimsa staining method; assay type: cell-based, J774.A1
# In short: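 Mouse macrophage line J-774-A-1 used for the cytotoxicity read-out. CC50 is the concentration giving 50% inhibition of cell viability.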
# Leishmania donovani [8] = assay: Antileishmanial activity against Leishmania donovani infected in hamster assessed as inhibition of parasite growth at 40 mg/kg, ip for 10 days; assay type: functional; details: 240 h, route intraperitoneal; in short: as §4
# J774.A1 = assay: as §2; assay type: functional; in short: as §3
# Leishmania donovani [9] = assay: Antileishmanial activity against Leishmania donovani infected in hamster assessed as inhibition of parasite growth at 20 mg/kg, ip for 10 days; assay type: functional, organism-based; design: dose 20 mg/kg; in short: as §4
Compound,inhibition at 10 µg/mL (Leishmania donovani [1]) [%],Ratio CC50/IC50 [2],inhibition in vivo at 50 mg/kg (Leishmania donovani [3]) [%],Activity (Leishmania donovani [4]),IC50 (Leishmania donovani [4]) [µg/mL],Activity (Leishmania donovani [5]),IC50 (Leishmania donovani [5]) [µg/mL],inhibition at 10 µg/mL (Leishmania donovani [6]) [%],CC50 at 48 h [7] [µg/mL],inhibition in vivo at 40 mg/kg (Leishmania donovani [8]) [%],inhibition (Leishmania donovani [1]) [%],Ratio CC50/IC50 (J774.A1),inhibition (Leishmania donovani [9]) [%],inhibition (Leishmania donovani [6]; J774.A1) [%]
O=[N+]([O-])c1ccc(OC2C(Cn3ccnc3)CCCC2Cn2ccnc2)c(F)c1 (stereo not drawn),100,33.64,77.9,Dose-dependent effect,1.17,Dose-dependent effect,3.57,100,39.4,,,,,
N=C(N)c1ccc(OCCCCCOc2ccc(C(=N)N)cc2)cc1 [PENTAMIDINE],100,2.58,,Dose-dependent effect,12.1,Dose-dependent effect,0.643,100,31.3,92,,,,
FC(F)(F)c1ccc(OC2C(Cn3ccnc3)CCCC2Cn2ccnc2)cc1 (stereo not drawn),100,83.6,51,Dose-dependent effect,1.13,Dose-dependent effect,3.28,100,94.5,,,,,
OC1C(Cn2ccnc2)CCCC1Cn1ccnc1 (stereo not drawn),100,>9.28,,Dose-dependent effect,10.8,Dose-dependent effect,9.4,100,> 100,,,,,
O=[N+]([O-])c1ccc(O[C@H]2CCCC[C@@H]2Cn2ccnc2)c(F)c1,100,>140.84,55.4,Dose-dependent effect,0.71,Dose-dependent effect,1.08,100,> 100,,,,,
O=[N+]([O-])c1ccccc1OC1C(Cn2ccnc2)CCCC1Cn1ccnc1 (stereo not drawn),100,28.47,,Dose-dependent effect,2.44,Dose-dependent effect,9.57,100,69.4,,,,,
O=[N+]([O-])c1ccc(OC2C(n3ccnc3)CCCC2n2ccnc2)cc1 (stereo not drawn),100,>11.4,,Dose-dependent effect,8.76,Dose-dependent effect,4.67,100,> 100,,,,,
"D-gluconic acid 2,4:2',4'-O-[oxybis(oxidostibylidyne)]bis-trisodium salt nonahydrate",,,,Dose-dependent effect,,Dose-dependent effect,,,,,100,6.38,84.1,100
O=[N+]([O-])c1ccc(OC2C(Cn3ccnc3)CCCC2Cn2ccnc2)cc1 (stereo not drawn),100,37.51,52,Dose-dependent effect,1.97,Dose-dependent effect,5.52,100,73.9,,,,,
FC(F)(F)c1ccc(OC2C(n3ccnc3)CCCC2n2ccnc2)cc1 (stereo not drawn),100,32.143,36.8,Dose-dependent effect,3,Dose-dependent effect,2.06,100,96.4,,,,,
FC(F)(F)c1ccc(O[C@H]2CCCC[C@@H]2Cn2ccnc2)cc1,100,9.292,,Dose-dependent effect,3.83,Dose-dependent effect,0.81,100,35.6,,,,,
O=[N+]([O-])c1ccc(OC2C(n3ccnc3)CCCC2n2ccnc2)c(F)c1 (stereo not drawn),100,30,56.7,Dose-dependent effect,3.02,Dose-dependent effect,6.13,100,90.6,,,,,
O=[N+]([O-])c1ccc(O[C@H]2CCCC[C@@H]2Cn2ccnc2)cc1,100,9.757,,Dose-dependent effect,4.57,Dose-dependent effect,0.82,100,44.6,,,,,
O=[N+]([O-])c1ccccc1O[C@H]1CCCC[C@@H]1Cn1ccnc1,100,9.39,,Dose-dependent effect,6.72,Dose-dependent effect,4.23,100,63.1,,,,,
O=[N+]([O-])c1ccc(OC2C(Cn3ccnc3)CCCC2Cn2ccnc2)c(C(F)(F)F)c1 (stereo not drawn),100,24.557,,Dose-dependent effect,0.588,Dose-dependent effect,6.72,100,14.4,,,,,
O=[N+]([O-])c1ccc(O[C@H]2CCCC[C@@H]2Cn2ccnc2)c(C(F)(F)F)c1,100,6.49,,Dose-dependent effect,2.13,Dose-dependent effect,2.37,100,13.8,,,,,
